Hits are enriched below; roughly 1.9% of the tested compounds scored in any of these assays.
UHRF1 binding = blocks human UHRF1 binding to methylated DNA; Q96T88; UHRF1 binding to methylated oligo, TR-FRET; inhibition, % at 4.4 µM; 370,000 tested, 0.75% active; AID 687016; in the data active means inhibition above about 21%;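 further: UHRF1 SRA domain binding a hemimethylated CpG hairpin DNA probe; 0% = median of test compound wells and 100% = reference inhibitor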
NSD2 HMT inh = NSD2 (human) methyltransferase inhibition. NSD2 peptide methylation, AlphaScreen, 120 min. inhibition, % at 12.5 µM. 310,000 tested, 0.54% active. AID 743445; in the data active means inhibition above about 50%
TDP2 absorb = blocks human TDP2 phosphodiesterase activity; O95551; recombinant TDP2, T5PNP hydrolysis, p-nitrophenol absorbance 415 nm; inhibition, % at 12.8 µM; 370,000 tested, 0.34% active;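 active means inhibition above the mean of all tested compounds plus 3 SD, set per campaign, cut at about 25% in these data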;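 further: 0% = DMSO with enzyme and 100% = buffer with substrate but no TDP2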
Target sequence (O95551 whole entry, looked up): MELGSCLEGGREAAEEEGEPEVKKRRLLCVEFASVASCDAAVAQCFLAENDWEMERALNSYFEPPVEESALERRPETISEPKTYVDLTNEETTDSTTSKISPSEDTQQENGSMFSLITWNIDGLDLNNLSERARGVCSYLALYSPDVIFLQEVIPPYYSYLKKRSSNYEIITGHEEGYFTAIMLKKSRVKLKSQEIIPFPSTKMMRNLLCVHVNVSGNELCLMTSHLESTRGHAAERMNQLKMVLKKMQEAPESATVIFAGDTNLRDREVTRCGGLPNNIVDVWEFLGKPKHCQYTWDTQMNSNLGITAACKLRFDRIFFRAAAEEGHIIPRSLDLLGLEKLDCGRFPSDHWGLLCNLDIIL
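Read-out basis: percent inhibition. System: recombinant human TDP2. Buffer or medium: Mg2+-containing Tris-HCl buffer, pH 7.5. Repeats: single replicate. Timing: reaction 2 h, 37 °C. Benchmarks: high control without enzyme, low control DMSO plus TDP2. Probe or stimulus: 5 mM T5PNP. Doses: 12.8 µM only. Measured by: epi absorbance of p-nitrophenol freed from T5PNP by hydrolysis.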
MBD2 inh = inhibitors of human MBD2 binding to methylated oligonucleotide | inhibition, % at 4.4 µM | Q9UBB5 | 370,000 tested, 0.31% active | TR-FRET; in the data active means inhibition above about 13%
LEDGF integ inh = blocks HIV-1 LEDGF/p75-dependent DNA integration; inhibition, % at 3.7 µM; 370,000 tested, 0.64% active; TR-FRET IN-LEDGF/p75 DNA integration, Eu/Cy5;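 active means inhibition above the screen-wide mean plus 3 SD, cut at about 13% in these data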;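 further: signal is the Cy5 over europium emission ratio at 671 and 618 nm; 0% = plate median of compound wells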
CASP6 VEID inh = inhibitors of human caspase-6; P55212; inhibition, % at 12.5 µM; 350,000 tested, 0.53% active; purified caspase-6, Z-VEID-R110 cleavage fluorescence;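 active means mean inhibition across replicates at least about 35%, with every replicate also reaching that limit, limit read from the data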;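 further: 0% = median of neutral control wells and 100% = no fluorescence left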
Target sequence (P55212 24-179 limits assumed): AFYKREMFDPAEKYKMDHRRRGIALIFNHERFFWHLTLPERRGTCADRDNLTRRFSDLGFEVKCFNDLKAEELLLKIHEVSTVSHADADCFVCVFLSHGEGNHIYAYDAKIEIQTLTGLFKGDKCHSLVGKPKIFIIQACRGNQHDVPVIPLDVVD
Target sequence (P55212 194-293 limits assumed): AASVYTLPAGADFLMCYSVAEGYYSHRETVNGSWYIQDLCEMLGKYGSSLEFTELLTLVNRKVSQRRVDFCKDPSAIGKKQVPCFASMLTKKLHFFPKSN
IN multimer up = counter-screen for LEDGF/p75 integration inhibitors: HIV-1 integrase multimerization activators | shares compounds with LEDGF integ inh | TR-FRET HIV-1 integrase multimerization, biochemical | activation, % at 7.7 µM | 2,000 tested, 17% active | AID 1053131; in the data active means activation above about 8.9%
TR-FRET interf = counter-screen for LEDGF/p75 integration inhibitors: TR-FRET optical interference. shares compounds with LEDGF integ inh. TR-FRET optical interference counterscreen, HIV-1 IN multimerization. inhibition, % at 7.7 µM. 2,000 tested, under 10 active. AID 1053135;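 active means inhibition above the mean over all tested compounds plus 3 SD, which no compound reached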;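 further: 0% = integrase with antibodies and DMSO and 100% = antibodies without integrase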
IN-LEDGF confirm = LEDGF/p75-dependent HIV-1 integration inhibition, confirmation; shares compounds with LEDGF integ inh; TR-FRET LEDGF/p75-dependent HIV-1 integration, biochemical; inhibition, % at 3.7 µM; 2,000 tested, 36% active; in the data active means inhibition above about 14%
Starred values were filed as active, the others as inactive.

Screening CC1CCCC(NC(=O)c2cc(S(=O)(=O)N3CCOCC3)ccc2F)C1C (configuration not stated) returned UHRF1 binding 0, NSD2 HMT inh 2, TDP2 absorb 10, MBD2 inh 3, LEDGF integ inh 0 and CASP6 VEID inh 0.
For CN(C)C(=O)c1ccc(-c2ccc([C@@H]3[C@@H](CO)N4CCCCN(CC5CC5)C[C@@H]34)cc2)cc1 the results were CASP6 VEID inh -2.
For CC(C)NC(=O)Nc1ccc2c(c1)CC(=O)N([C@H](C)CO)C[C@H](C)[C@@H](CN(C)S(=O)(=O)c1ccccc1)O2 the results were CASP6 VEID inh 3.
Screening CCOC(=O)c1cnc2ccc(C)cc2c1NCCN1CCOCC1 returned UHRF1 binding 3, NSD2 HMT inh 0, TDP2 absorb -27, MBD2 inh -4, LEDGF integ inh 44*, CASP6 VEID inh 0, IN multimer up 1, TR-FRET interf -4 and IN-LEDGF confirm 1.
`O=Cc1coc2ccc3ccccc3c2c1=O` gave UHRF1 binding 2, NSD2 HMT inh -1, TDP2 absorb -3, MBD2 inh 0, LEDGF integ inh 16*, CASP6 VEID inh 2, IN multimer up 0, TR-FRET interf 0 and IN-LEDGF confirm 54*.
`COc1ccc(-c2cnc3c(NC=O)cc(-c4ccoc4)cn23)cc1OC` gave UHRF1 binding -6, NSD2 HMT inh 5, TDP2 absorb -16, MBD2 inh -6, LEDGF integ inh 28*, CASP6 VEID inh 12, IN multimer up -1, TR-FRET interf 3 and IN-LEDGF confirm 5.
Screening COc1ccc(S(=O)(=O)N(C)C[C@H]2OCCCC[C@H](C)Oc3ccc(NC(=O)C4CCCCC4)cc3C(=O)N([C@H](C)CO)C[C@H]2C)cc1 returned CASP6 VEID inh -1.
Screening C[C@@H]1CCCCO[C@H](CN(C)S(C)(=O)=O)[C@H](C)CN([C@@H](C)CO)C(=O)c2cc(NC(=O)NC3CCCCC3)ccc2O1 returned CASP6 VEID inh 0.
`C[C@@H]1CCCCO[C@@H](CN(C)Cc2ccc(Cl)c(Cl)c2)[C@H](C)CN([C@H](C)CO)C(=O)c2cc(NC(=O)C3CCCCC3)ccc2O1` gave CASP6 VEID inh 0.
For COC(=O)C1=CO[C@@H](O[C@@H]2OC(CO)[C@@H](O)[C@@H](O)[C@@H]2O)C2C1CC[C@]2(C)O (some centres not stated) the results were UHRF1 binding 0, TDP2 absorb -1, MBD2 inh -3, LEDGF integ inh 3 and CASP6 VEID inh 1.
COc1ccc(CN2C(=O)c3cccnc3C2Nc2cc(Cl)ccc2OC)cc1 (configuration not stated) was read as UHRF1 binding 0, NSD2 HMT inh 0, TDP2 absorb 18, MBD2 inh -8, LEDGF integ inh 15*, CASP6 VEID inh 30, IN multimer up -1, TR-FRET interf 7 and IN-LEDGF confirm 23*.
For CC(=O)N1CC(=O)N2[C@H](CO)[C@@H](c3ccc(-c4ccccc4)cc3)[C@H]2C1 the results were CASP6 VEID inh 0.
Screening C[C@H](NC(=O)[C@@H]1[C@@H](CO)[C@@H]2Cn3c(cccc3=O)[C@@H]2N1CC1CC1)c1ccccc1 returned CASP6 VEID inh 1.
Screening C=CCn1c(C)cc(-c2csc(NC(=O)C3=COCCO3)n2)c1C returned UHRF1 binding 0, NSD2 HMT inh 2, TDP2 absorb 13, MBD2 inh -2, LEDGF integ inh 51*, CASP6 VEID inh 3, IN multimer up 2, TR-FRET interf -7 and IN-LEDGF confirm 3.
Cc1noc(C)c1S(=O)(=O)Nc1ccc2c(c1)CC(=O)N([C@@H](C)CO)C[C@H](C)[C@H](CN(C)C(=O)Nc1ccc(C(F)(F)F)cc1)O2 was read as CASP6 VEID inh 1.
`CCCNC(=O)Nc1ccc2c(c1)OC[C@@H](C)N(Cc1ccncc1)C[C@@H](C)[C@@H](OC)CN(C)C2=O` gave CASP6 VEID inh -2.
Screening Cc1cccc(NC(=S)N(CCN(C)C)C(C)c2ccccn2)c1 (configuration not stated) returned UHRF1 binding 2, NSD2 HMT inh 3, TDP2 absorb 4, MBD2 inh 4, LEDGF integ inh 92*, IN multimer up -2, TR-FRET interf 11 and IN-LEDGF confirm -5.
Screening CCOc1ccc(CCNC(=O)C2CC(=O)N(CCc3ccccc3)C2)cc1OCC (configuration not stated) returned UHRF1 binding 0, NSD2 HMT inh 2, TDP2 absorb 9, MBD2 inh -2, LEDGF integ inh 3 and CASP6 VEID inh 2.
O=C(Cc1ccncc1)NCC[C@@H]1CC[C@H](NC(=O)Nc2ccc(F)cc2)[C@H](CO)O1 was read as CASP6 VEID inh -2.
For COc1ccc2nc(NC(=O)c3ccccc3F)sc2c1 the results were UHRF1 binding -1, NSD2 HMT inh -4, TDP2 absorb 3, MBD2 inh -4, LEDGF integ inh 16*, CASP6 VEID inh -3, IN multimer up 1, TR-FRET interf -3 and IN-LEDGF confirm -2.
Cc1ccc(S(=O)(=O)N2[C@H](CC(=O)c3cccc4ccccc34)OC[C@@H]2C)cc1 was read as UHRF1 binding 8, TDP2 absorb -4, MBD2 inh 7, LEDGF integ inh 14*, CASP6 VEID inh -7, IN multimer up 0, TR-FRET interf 1 and IN-LEDGF confirm -4.
O=c1c2c(-c3ccco3)csc2nc(SCc2cn3cccnc3n2)n1-c1ccccc1 was read as UHRF1 binding 32*, NSD2 HMT inh 6, TDP2 absorb 0, MBD2 inh 7, LEDGF integ inh 27*, IN multimer up 2, TR-FRET interf -8 and IN-LEDGF confirm 22*.
For COc1cc(C2C(C#N)=C(N)Oc3cc(C)oc(=O)c32)cc2c1OCO2 (configuration not stated) the results were UHRF1 binding 42*, NSD2 HMT inh 22, TDP2 absorb 9, MBD2 inh 9, LEDGF integ inh 20*, IN multimer up 3, TR-FRET interf -14 and IN-LEDGF confirm 14*.
`CN1C[C@@H]2[C@H](c3ccccc31)[C@@H](CO)N2C(=O)Nc1cccc(F)c1` gave CASP6 VEID inh 4.
`CCC(=O)Nc1ccc(N2CCOCC2)c(S(=O)(=O)Nc2ccc(OC)cc2)c1` gave UHRF1 binding 1, NSD2 HMT inh -5, TDP2 absorb -4, MBD2 inh -1, LEDGF integ inh -2 and CASP6 VEID inh 2.
`Nc1nc2ncc(C(=O)c3cc(Cl)cc(Cl)c3O)cc2s1` gave UHRF1 binding -3, NSD2 HMT inh 4, TDP2 absorb -9, MBD2 inh -2, LEDGF integ inh -1 and CASP6 VEID inh 1.
